Measured values published in ChEMBL document CHEMBL4715754, “Slowing down fat digestion and absorption by an oxadiazolone inhibitor targeting selectively gastric lipolysis” (2016).
Active and inactive are the calls of the source. The calls are words filed in the database; no cut-off is given here.

Experiments:
[1] = biological target: T1, Gastric triacylglycerol lipase (Canis lupus familiaris) (UniProt P80035); experiment: Inhibition of recombinant dog gastric lipase at 20:1 molar excess compound concentration preincubated for 30 mins at 25 degreeC relative to control
T1 sequence (whole entry): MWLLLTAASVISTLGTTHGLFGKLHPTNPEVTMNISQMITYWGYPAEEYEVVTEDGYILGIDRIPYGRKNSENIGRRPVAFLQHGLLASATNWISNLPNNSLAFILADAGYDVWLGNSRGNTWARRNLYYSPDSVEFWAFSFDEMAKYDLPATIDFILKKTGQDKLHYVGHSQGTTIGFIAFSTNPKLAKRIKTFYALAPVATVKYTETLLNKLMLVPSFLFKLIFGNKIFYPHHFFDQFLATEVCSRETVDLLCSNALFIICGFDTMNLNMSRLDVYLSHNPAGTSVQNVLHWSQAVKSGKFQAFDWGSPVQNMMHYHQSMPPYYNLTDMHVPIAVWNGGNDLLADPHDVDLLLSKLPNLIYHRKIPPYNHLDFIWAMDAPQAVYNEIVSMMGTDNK

[2] = biological target: T1, Gastric triacylglycerol lipase (Canis lupus familiaris); experiment: Inhibition of recombinant dog gastric lipase at 4:1 molar excess compound concentration preincubated for 30 mins at 25 degreeC relative to control
[3] = biological target: T1, Gastric triacylglycerol lipase (Canis lupus familiaris); experiment: Inhibition of recombinant dog gastric lipase preincubated for 30 mins at 25 degreeC
[4] = biological target: T2, Pancreatic lipase-related protein 2 (Cavia porcellus) (UniProt P81139); experiment: Inhibition of recombinant guinea pig PL-RP2 expressed in Aspergillus oryzae at 4:1 molar excess compound concentration preincubated for 30 mins at 25 degreeC relative to control
T2 sequence (whole entry): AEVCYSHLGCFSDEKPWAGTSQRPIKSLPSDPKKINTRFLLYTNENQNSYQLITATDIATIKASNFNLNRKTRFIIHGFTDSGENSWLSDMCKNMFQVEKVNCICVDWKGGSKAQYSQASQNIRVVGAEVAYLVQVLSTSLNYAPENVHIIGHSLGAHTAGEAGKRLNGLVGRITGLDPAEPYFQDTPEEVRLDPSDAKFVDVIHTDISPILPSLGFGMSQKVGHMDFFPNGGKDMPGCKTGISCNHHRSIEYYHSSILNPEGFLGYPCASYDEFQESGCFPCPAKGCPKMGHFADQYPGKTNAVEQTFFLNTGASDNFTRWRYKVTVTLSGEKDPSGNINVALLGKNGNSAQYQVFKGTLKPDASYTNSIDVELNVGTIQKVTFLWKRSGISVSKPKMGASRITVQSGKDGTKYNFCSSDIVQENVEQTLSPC

[5] = biological target: T2, Pancreatic lipase-related protein 2 (Cavia porcellus); experiment: Inhibition of recombinant guinea pig PL-RP2 expressed in Aspergillus oryzae at 20:1 molar excess compound concentration preincubated for 30 mins at 25 degreeC relative to control
[6] = biological target: T2, Pancreatic lipase-related protein 2 (Cavia porcellus); experiment: Inhibition of recombinant guinea pig PL-RP2 expressed in Aspergillus oryzae preincubated for 30 mins at 25 degreeC
[7] = biological target: T3, Pancreatic triacylglycerol lipase (Sus scrofa) (UniProt P00591); experiment: Inhibition of porcine pancreatic lipase at 400:1 molar excess compound concentration preincubated for 30 mins at 25 degreeC relative to control
T3 sequence (whole entry): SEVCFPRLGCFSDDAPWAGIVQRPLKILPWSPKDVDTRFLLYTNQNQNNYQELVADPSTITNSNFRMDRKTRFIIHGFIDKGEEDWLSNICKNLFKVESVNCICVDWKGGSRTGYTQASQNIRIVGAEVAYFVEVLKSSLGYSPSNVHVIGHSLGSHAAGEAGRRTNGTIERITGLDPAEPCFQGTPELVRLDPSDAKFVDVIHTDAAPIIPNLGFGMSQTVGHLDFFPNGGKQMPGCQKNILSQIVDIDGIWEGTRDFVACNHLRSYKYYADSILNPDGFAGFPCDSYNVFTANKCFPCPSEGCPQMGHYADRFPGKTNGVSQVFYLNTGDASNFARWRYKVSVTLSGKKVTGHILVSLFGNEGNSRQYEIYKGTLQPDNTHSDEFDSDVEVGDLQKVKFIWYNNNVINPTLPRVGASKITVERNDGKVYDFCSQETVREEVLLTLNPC
In short: (§1)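 Pancreatic lipase from human pancreatic juice (54 µg/mL HPL stock) or porcine pancreatic extract (32 µg/mL PPL stock) was held in 10 mM MES pH 7.0, 150 mM NaCl. It was pre-incubated with inhibitor from DMSO stock for 30 min at 25 °C with 4 mM NaTDC at varied molar excess. Residual activity was read by pH-stat on tributyrin at 37 °C, pH 8.0, with 2 mM CaCl₂ and 4 mM NaTDC. x_I50 was taken from residual activity; DMSO-only controls were run.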

[8] = biological target: T3, Pancreatic triacylglycerol lipase (Sus scrofa); experiment: Inhibition of porcine pancreatic lipase preincubated for 30 mins at 25 degreeC; in short: as §1
[9] = biological target: T4, Pancreatic triacylglycerol lipase (Homo sapiens) (UniProt P16233); experiment: Inhibition of human pancreatic lipase at 400:1 molar excess compound concentration preincubated for 30 mins at 25 degreeC relative to control; in short: as §1
T4 sequence (whole entry): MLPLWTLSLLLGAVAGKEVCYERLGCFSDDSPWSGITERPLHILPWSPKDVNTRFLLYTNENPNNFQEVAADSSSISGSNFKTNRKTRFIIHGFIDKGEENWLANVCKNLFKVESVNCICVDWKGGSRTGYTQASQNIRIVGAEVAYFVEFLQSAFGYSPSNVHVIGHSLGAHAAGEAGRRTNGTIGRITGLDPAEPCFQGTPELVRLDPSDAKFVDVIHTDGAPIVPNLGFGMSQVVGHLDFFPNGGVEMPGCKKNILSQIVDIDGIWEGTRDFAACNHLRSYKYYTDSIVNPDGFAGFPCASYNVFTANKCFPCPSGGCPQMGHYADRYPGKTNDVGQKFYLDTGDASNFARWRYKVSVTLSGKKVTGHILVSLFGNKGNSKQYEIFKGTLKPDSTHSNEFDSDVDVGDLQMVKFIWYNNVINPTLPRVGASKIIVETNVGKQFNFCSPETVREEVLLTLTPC

[10] = biological target: T4, Pancreatic triacylglycerol lipase (Homo sapiens); experiment: Inhibition of human pancreatic lipase preincubated for 30 mins at 25 degreeC; in short: as §1
[11] = biological target: T3, Pancreatic triacylglycerol lipase (Sus scrofa); experiment: Inhibition of porcine pancreatic lipase at 400:1 molar excess compound concentration preincubated for 120 mins at 25 degreeC
[12] = biological target: T4, Pancreatic triacylglycerol lipase (Homo sapiens); experiment: Inhibition of human pancreatic lipase at 400:1 molar excess compound concentration preincubated for 120 mins at 25 degreeC

SMILES	inhibition [1]	inhibition [2]	XI50 [3]	inhibition [4]	inhibition [5]	XI50 [6]	inhibition [7]	XI50 [8]	inhibition [9]	XI50 [10]	inhibition [11]	inhibition [12]
CCCCCCCCOc1nn(-c2cccc(Oc3ccccc3)c2)c(=O)o1	70.5%	53.9%	3.99 molar excess	62.3%	63%	1.47 molar excess	19.9%	> 400 molar excess	25.7%	> 400 molar excess		
CCCCCCCCCCOc1nn(-c2cccc(Oc3ccccc3)c2)c(=O)o1	37.7%	14.6%	> 100 molar excess	56.4%	57.4%	2.72 molar excess	32.5%	> 400 molar excess	20.1%	> 400 molar excess		
CCOc1nn(-c2cccc(Oc3ccccc3)c2)c(=O)o1	83%	33.6%	6.08 molar excess	27.4%	27.7%	> 40 molar excess	19%	> 400 molar excess	18.8%	> 400 molar excess		
CCCCC(CC)COc1nn(-c2cccc(Oc3ccccc3)c2)c(=O)o1 (stereo not drawn)	27.6%	21.6%	> 100 molar excess	47.9%	54.8%	2.8 molar excess	18.9%	> 400 molar excess	22.4%	> 400 molar excess		
COCCOc1nn(-c2cccc(Oc3ccccc3)c2)c(=O)o1	69.1%	18.1%	11.8 molar excess	60.3%	67.8%	1.7 molar excess	15.5%	> 400 molar excess	20%	> 400 molar excess		
CCCCCCOc1nn(-c2cccc(Oc3ccccc3)c2)c(=O)o1	65.9%	43.5%	4.92 molar excess	90.7%	91.3%	1.09 molar excess	27.2%	> 400 molar excess	17.1%	> 400 molar excess		
CC(C)COc1nn(-c2cccc(Oc3ccccc3)c2)c(=O)o1	69.6%	35.2%	5.51 molar excess	73.6%	76%	0.52 molar excess	20.6%	> 400 molar excess	21.2%	> 400 molar excess		
CCCCCCCCCCCCOc1nn(-c2cccc(Oc3ccccc3)c2)c(=O)o1	68.2%	44.1%	4.57 molar excess	53.1%	54.4%	1.17 molar excess	27.9%	> 400 molar excess	29.1%	> 400 molar excess		
COc1nn(-c2cccc(Oc3ccccc3)c2)c(=O)o1									49.1%		inactive	inactive
COc1nn(-c2ccccc2)c(=O)o1							90.6%		25.6%	> 400 molar excess		
CCCCOc1nn(-c2cccc(Oc3ccccc3)c2)c(=O)o1	77.5%	41.5%	5.33 molar excess	42.4%	43.8%	> 40 molar excess	19.7%	> 400 molar excess	19.1%	> 400 molar excess		
COc1nn(-c2ccc(Oc3ccccc3)cc2)c(=O)o1								> 400 molar excess	4%			
